From ChEMBL document CHEMBL2396524, “Design, synthesis and biological evaluation of enzymatically cleavable NSAIDs prodrugs derived from self-immolative dendritic scaffolds for the treatment of inflammatory diseases” (Bioorg Med Chem, 2013)

Columns and labels:
[1] = Chemical stability of the compound in phosphate buffer at pH 2 assessed as compound remaining at 0.1 uM after 240 hrs by RP-HPLC analysis; assay type: physicochemical; conditions: read-out: Stability
Procedure, shortened: (§1)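 Conjugates at 0.1 µM were incubated at 37 °C in 20 mM phosphate buffer at pH 2.0, 7.0 or 8.0. Intact conjugate was measured by RP-HPLC: RP18 column, methanol/0.05 mol/l KH2PO4 pH 3.0 (60:40), 1.0 ml/min, UV 256 nm, 25 °C. Results are % remaining, mean ± SD.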

[2] = system: Mus musculus; assay: Gastrointestinal toxicity in Kunming mouse assessed as ulcer index at 200 mg/kg, po after 4 hrs; assay type: organism-based; parameters: dose 200 mg/kg, route oral; conditions: in vivo
Procedure, shortened: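 Kunming mice of either sex (18–22 g), 10 per group, were fasted 24 h. A 200 mg/kg oral dose was given as a suspension in 1% methylcellulose, and mice were killed after 4 h. Stomachs were fixed 30 min in 10% formaldehyde, opened along the greater curvature and lesion lengths measured under magnification. UI = summed lesion length (mm) per group divided by 10 animals.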

[3] = Chemical stability of the compound in phosphate buffer at pH 7 assessed as compound remaining at 0.1 uM after 48 hrs by RP-HPLC analysis; assay type: physicochemical; conditions: read-out: Stability; procedure, shortened: as §1
[4] = Chemical stability of the compound in phosphate buffer at pH 8 assessed as compound remaining at 0.1 uM after 240 hrs by RP-HPLC analysis; assay type: physicochemical; conditions: read-out: Stability; procedure, shortened: as §1
[5] = Chemical stability of the compound in phosphate buffer at pH 7 assessed as compound remaining at 0.1 uM after 240 hrs by RP-HPLC analysis; assay type: physicochemical; conditions: read-out: Stability; procedure, shortened: as §1
[6] = Chemical stability of the compound in phosphate buffer at pH 2 assessed as compound remaining at 0.1 uM after 48 hrs by RP-HPLC analysis; assay type: physicochemical; conditions: read-out: Stability; procedure, shortened: as §1
[7] = Chemical stability of the compound in phosphate buffer at pH 8 assessed as compound remaining at 0.1 uM after 48 hrs by RP-HPLC analysis; assay type: physicochemical; conditions: read-out: Stability; procedure, shortened: as §1
[8] = system: Mus musculus; assay: Antiinflammatory activity in Kunming mouse assessed as inhibition of xylene-induced auricle tumefaction at 25 uM/kg, tid qd for 5 days relative to control; assay type: functional
Procedure, shortened: (§2)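 Male Kunming mice (18–22 g), 10 per group, with 0.9% NaCl as the blank group. Dosing was once daily for 5 days (table footnote); the methods say t.i.d. Drug was given at molar equivalence to naproxen. 1 h after the last dose, a 7 mm xylene-soaked filter was held on the right ear for 30 s. Mice were killed 30 min later and 7 mm ear discs punched. Inhibition % = (1 − a/b)×100.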

[9] = system: HEK293; assay: Cytotoxicity against HEK293 cells assessed as cell viability at 2 to 32 ug/ml after 24 hrs by MTT assay; assay type: cell-based; conditions: human, hek293, 24 h
Procedure, shortened: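 HEK293 cells were seeded at 2500/well and grown 24 h before compound exposure. The figure legend gives 24 h exposure; the methods give 48 h. MTT (5 mg/ml) was then added for 2.5 h at 37 °C. Formazan was dissolved in DMSO and read at 570 nm. Viability is % of control cells, mean ± SD, n = 3.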

[10] = system: Mus musculus; assay: Antiinflammatory activity in Kunming mouse assessed as inhibition of xylene-induced auricle tumefaction at 22.2 uM/kg, tid qd for 5 days relative to control; assay type: functional; procedure, shortened: as §2

| Compound | remaining at 240 h, 0.1 µM [1] [%] | UI [2] | remaining at 48 h, 0.1 µM [3] [%] | remaining at 240 h, 0.1 µM [4] [%] | remaining at 240 h, 0.1 µM [5] [%] | remaining at 48 h, 0.1 µM [6] [%] | remaining at 48 h, 0.1 µM [7] [%] | inhibition (INH) [8] [%] | Activity [9] | inhibition (INH) [10] [%] |
| --- | --- | --- | --- | --- | --- | --- | --- | --- | --- | --- |
| COc1ccc2cc(C(C)C(=O)OCCN(CCOC(=O)C(C)c3ccc4cc(OC)ccc4c3)CCC(=O)OCCN(CCOC(=O)CCN(CCOC(=O)C(C)c3ccc4cc(OC)ccc4c3)CCOC(=O)C(C)c3ccc4cc(OC)ccc4c3)CCC(=O)OCCN(CCOC(=O)CCN(CCOC(=O)CCN(CCOC(=O)C(C)c3ccc4cc(OC)ccc4c3)CCOC(=O)C(C)c3ccc4cc(OC)ccc4c3)CCOC(=O)CCN(CCOC(=O)C(C)c3ccc4cc(OC)ccc4c3)CCOC(=O)C(C)c3ccc4cc(OC)ccc4c3)CCC(=O)OCc3ccccc3)ccc2c1 (centres undefined) | 72.3 | 6.93 | 96.2 | 79.4 | 95.9 | 95.7 | 97.3 | 39.62 | Non-toxic |  |
| COc1ccc2cc(C(C)C(=O)NCCCCC(NC(=O)C(C)c3ccc4cc(OC)ccc4c3)C(=O)NCCCCC(NC(=O)C(CCCCNC(=O)C(C)c3ccc4cc(OC)ccc4c3)NC(=O)C(C)c3ccc4cc(OC)ccc4c3)C(=O)NCCCCC(NC(=O)C(CCCCNC(=O)C(CCCCNC(=O)C(C)c3ccc4cc(OC)ccc4c3)NC(=O)C(C)c3ccc4cc(OC)ccc4c3)NC(=O)C(CCCCNC(=O)C(C)c3ccc4cc(OC)ccc4c3)NC(=O)C(C)c3ccc4cc(OC)ccc4c3)C(=O)OCc3ccccc3)ccc2c1 (centres undefined) | 93.1 | 6.21 | 97.6 | 89.4 | 96.1 | 97.1 | 91.2 | 48.18 | Non-toxic |  |
| COc1ccc2cc(C(C)C(=O)OCC(COC(=O)C(C)c3ccc4cc(OC)ccc4c3)(COC(=O)C(C)c3ccc4cc(OC)ccc4c3)NC(=O)CCC(=O)OCC(COC(=O)CCC(=O)NC(COC(=O)C(C)c3ccc4cc(OC)ccc4c3)(COC(=O)C(C)c3ccc4cc(OC)ccc4c3)COC(=O)C(C)c3ccc4cc(OC)ccc4c3)(COC(=O)CCC(=O)NC(COC(=O)C(C)c3ccc4cc(OC)ccc4c3)(COC(=O)C(C)c3ccc4cc(OC)ccc4c3)COC(=O)C(C)c3ccc4cc(OC)ccc4c3)NC(=O)OCc3ccccc3)ccc2c1 (centres undefined) | 89.9 | 5.94 | 99.1 | 79.4 | 98.4 | 97.2 | 94.5 |  | Non-toxic | 49.64 |
| COc1ccc2cc([C@H](C)C(=O)O)ccc2c1 [NAPROXEN] |  | 8.26 |  |  |  |  |  |  | Non-toxic |  |
